Test [1] concerns THP-1. Briefly: Cytotoxicity against human THP-1 cells assessed as reduction in cell viability incubated for 24 hrs. The class given is cell-based. Particulars: THP-1, 24 h.
Test [2] deals with Leishmania infantum. Briefly: Antileishmanial activity against axenic amastigote state of Leishmania infantum incubated for 24 hrs. It counts as functional, organism-based.
A short description of test [3]: Ratio of IC50 for human THP1 cells to IC50 for axenic amastigote state of Leishmania infantum. The method, boiled down:
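Selectivity index was calculated as the THP-1 cytotoxicity IC50 (24 h exposure) divided by the IC50 against L. infantum amastigotes.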

Test [4] deals with Leishmania infantum. Briefly: Antileishmanial activity against axenic amastigote state of Leishmania infantum infected in human THP-1 cells at 3 uM incubated for 48 hrs. It counts as functional, organism-based. The method, boiled down: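 THP-1 cells infected with L. infantum amastigotes were exposed to compounds at 3 μM for 48 h. Infection rate was the read-out, with autofluorescence correction applied, and results were reported as means.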

The nature of test [5]: Inhibition of trypanothione reductase (unknown origin). A digest of the protocol: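 Trypanothione reductase inhibition was expressed as IC50, with mepacrine run alongside as the positive-control TryR inhibitor.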
Test [6] in a line: Ratio of IC50 for mepacrine to IC50 for test compound for inhibition of trypanothione reductase (unknown origin). The method, boiled down: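 Trypanothione reductase inhibition assay, with mepacrine run alongside as the positive-control TryR inhibitor. The value is mepacrine IC50 divided by test-compound IC50 in the same assay.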

Calls of active or inactive are those of the source. The rule behind the calls is not given here. A value given as a limit tells only on which side of the number the result lay.

From ChEMBL document CHEMBL4725312, “Pre-clinical evidences of the antileishmanial effects of diselenides and selenocyanates” (Bioorg Med Chem Lett, 2020) come the findings set out here.

As for `Cc1ccc(C(=O)NC(=[Se])Nc2ccc([Se][Se]c3ccc(NC(=[Se])NC(=O)c4ccc(C)cc4)cc3)cc2)cc1`, the half-maximal inhibitory concentration (IC50) in test [1] is above 25 µM; in test [2], 15 µM. In test [3], the “Ratio IC50” value is reported as above 1.66.

Consider `O=C(O)COCC(=O)Nc1ccc([Se][Se]c2ccc(NC(=O)COCC(=O)O)cc2)cc1`, for which the 50% inhibitory concentration (IC50) was above 25 µM in test [1] and 12.1 µM in test [2]. The “Ratio IC50” value in test [3] was above 2.06.

Turning to `O=C(NC(=[Se])Nc1ccc([Se][Se]c2ccc(NC(=[Se])NC(=O)c3ccco3)cc2)cc1)c1ccco1`, the IC50 came out at 7.44 µM in test [1], 0.67 µM in test [2] and 9.22 µM in test [5]. Moreover, in test [3], the “Ratio IC50” value is 11.19. Moreover, in test [4], the result was Active.

With `CCCCCCCCCCCCCCCCOP(=O)([O-])OCC[N+](C)(C)C` [MILTEFOSINE], the “Ratio IC50” value in test [3] came out at 6.51.

Regarding `N#C[Se]c1ccc(NC(=O)c2ccccc2-c2ccccc2C(=O)O)cc1`, the IC50 is above 25 µM in test [1] and 10.7 µM in test [2]. The “Ratio IC50” value in test [3] is recorded as above 2.34.

`N#C[Se]c1ccc(NC(=O)COCC(=O)O)cc1`: the IC50 in test [1] and in test [2] was above 25 µM throughout.

With `O=C(NC(=[Se])Nc1ccc([Se][Se]c2ccc(NC(=[Se])NC(=O)c3ccno3)cc2)cc1)c1ccno1`, the IC50 is 1.07 µM in test [1] and 0.35 µM in test [2]. In addition, the “Ratio IC50” value in test [3] stood at 3.1.

Consider `O=C(NC(=[Se])Nc1ccc([Se][Se]c2ccc(NC(=[Se])NC(=O)c3ccc4c(c3)OCO4)cc2)cc1)c1ccc2c(c1)OCO2`, for which the IC50 was 13.5 µM in test [1] and 9.98 µM in test [2]. In addition, the “Ratio IC50” value in test [3] turned out to be 1.35.

In the case of `O=C(NC(=[Se])Nc1ccc([Se][Se]c2ccc(NC(=[Se])NC(=O)c3sccc3Cl)cc2)cc1)c1sccc1Cl`, the IC50 in test [1] was above 25 µM; in test [2] it was 5.57 µM. Moreover, the “Ratio IC50” value in test [3] is reported as above 4.48.

`O=C(NC(=[Se])Nc1ccc([Se][Se]c2ccc(NC(=[Se])NC(=O)c3ccccc3)cc2)cc1)c1ccccc1`: the IC50 in test [1] and in test [2] was above 25 µM in each case.

For `O=C(NC(=[Se])Nc1ccc([Se][Se]c2ccc(NC(=[Se])NC(=O)c3cccs3)cc2)cc1)c1cccs1`, the half-maximal inhibitory concentration (IC50) in test [1] was determined as 22.2 µM; in test [2], 4.55 µM. For the same compound, the “Ratio IC50” value in test [3] amounted to 4.87.

As for `O=C1C=CC(=O)N1c1ccc([Se][Se]c2ccc(N3C(=O)C=CC3=O)cc2)cc1`, the Ratio IC50 was 30 in test [6] and 9.91 in test [3]. The IC50 was 15.2 µM in test [1], 1.54 µM in test [2] and 0.23 µM in test [5]. For the same compound, the outcome in test [4] was Active.

With `O=C(O)/C=C\C(=O)Nc1ccc([Se][Se]c2ccc(NC(=O)/C=C\C(=O)O)cc2)cc1`, the IC50 in test [1] and in test [2] was above 25 µM in each case.

In the case of `O=C1c2ccccc2C(=O)N1c1ccc([Se][Se]c2ccc(N3C(=O)c4ccccc4C3=O)cc2)cc1`, the figures for the IC50 in test [1], in test [2] and in test [5] were 23 µM, 2.07 µM and 21.8 µM, respectively. In addition, the “Ratio IC50” value in test [3] was 11.08. Further, the result in test [4] was Active.

Turning to `CCCCCCCCCCCCCCCCCCOCC(COP(=O)([O-])OCC[N+](C)(C)C)OC` (centres undefined) [EDELFOSINE], in test [3], the “Ratio IC50” value is recorded as 6.01. Also, the outcome in test [4] was Active.

In the case of `N#C[Se]c1ccc(NC(=O)CCC(=O)O)cc1`, the IC50 was above 25 µM in test [1] and 11.3 µM in test [2]. Besides, the “Ratio IC50” value in test [3] is given as above 2.2.

As for `N#C[Se]c1ccc(NC(=O)C2CCCCC2C(=O)O)cc1` (centres undefined), the results for the IC50 in test [1] and in test [2] were above 25 µM and 10.6 µM, respectively. Besides, in test [3], the “Ratio IC50” value is above 2.35.

With `O=C(NC(=[Se])Nc1ccc([Se][Se]c2ccc(NC(=[Se])NC(=O)c3ccc(Cl)cc3)cc2)cc1)c1ccc(Cl)cc1`, the IC50 in test [1] and in test [2] was above 25 µM throughout.

Take `O=C(O)c1ccccc1C(=O)Nc1ccc([Se][Se]c2ccc(NC(=O)c3ccccc3C(=O)O)cc2)cc1`: the IC50 was above 25 µM in test [1] and 4.57 µM in test [2]. Further, the “Ratio IC50” value in test [3] is above 5.47.

As to `N#C[Se]c1ccc(NC(=O)C2C3C=CC(O3)C2C(=O)O)cc1` (centres undefined), the Ratio IC50 was 30 in test [6] and 7.76 in test [3]. Besides, the figures for the IC50 in test [1], in test [2] and in test [5] were 21.5 µM, 3.22 µM and 0.54 µM, respectively. In test [4], the result was inactive.

Regarding `N#C[Se]c1ccc(NC(=O)/C=C\C(=O)O)cc1`, the IC50 in test [1] and in test [2] was above 25 µM each time.

Take `O=C(NC(=[Se])Nc1ccc([Se][Se]c2ccc(NC(=[Se])NC(=O)c3ccc([N+](=O)[O-])cc3)cc2)cc1)c1ccc([N+](=O)[O-])cc1`: the IC50 in test [1] was above 25 µM; in test [2], 2.27 µM. Also, the “Ratio IC50” value in test [3] is reported as above 11.01.

Consider `CSc1ccc(C(=O)NC(=[Se])Nc2ccc([Se][Se]c3ccc(NC(=[Se])NC(=O)c4ccc(SC)cc4)cc3)cc2)cc1`, for which the IC50 is above 25 µM in test [1] and 13.5 µM in test [2]. Further, the “Ratio IC50” value in test [3] is above 1.85.

For `O=C(O)C1C2C=CC(O2)C1C(=O)Nc1ccc([Se][Se]c2ccc(NC(=O)C3C4C=CC(O4)C3C(=O)O)cc2)cc1` (centres undefined), the IC50 in test [1] is above 25 µM; in test [2], 1.31 µM; in test [5], 25 µM. The “Ratio IC50” value in test [3] was above 19.13. Further, in test [4], the result was Active.

With `O=C(NC(=[Se])Nc1ccc([Se][Se]c2ccc(NC(=[Se])NC(=O)c3cc4ccccc4s3)cc2)cc1)c1cc2ccccc2s1`, the IC50 was above 25 µM in test [1] and 14.6 µM in test [2]. In test [3], the “Ratio IC50” value is listed as above 1.71.

Consider `N#C[Se]c1ccc(NC(=O)c2ccccc2C(=O)O)cc1`, for which the IC50 in test [1] and in test [2] was above 25 µM in each case.

Compound `CCN(CC)CCCC(C)Nc1c2ccc(Cl)cc2nc2ccc(OC)cc12` (centres undefined) [QUINACRINE] registered an IC50 in test [5] of 17 µM.

With `O=C1COCC(=O)N1c1ccc([Se][Se]c2ccc(N3C(=O)COCC3=O)cc2)cc1`, the 50% inhibitory concentration (IC50) in test [1] worked out at 8.53 µM; in test [2], 10.4 µM. For the same compound, the “Ratio IC50” value in test [3] came to 0.82.

In the case of `O=C(O)CCC(=O)Nc1ccc([Se][Se]c2ccc(NC(=O)CCC(=O)O)cc2)cc1`, the IC50 in test [1] is above 25 µM; in test [2] it was 7.9 µM. For the same compound, the “Ratio IC50” value in test [3] is listed as above 3.16.

Take `O=C(O)C1CCCCC1C(=O)Nc1ccc([Se][Se]c2ccc(NC(=O)C3CCCCC3C(=O)O)cc2)cc1` (centres undefined): the IC50 in test [1] was above 25 µM; in test [2] it was 2.03 µM; in test [5], 18.5 µM. Further, the “Ratio IC50” value in test [3] was above 12.31. The result in test [4] was Active.

As to `O=C(NC(=[Se])Nc1ccc([Se][Se]c2ccc(NC(=[Se])NC(=O)c3cc4ccccc4nc3-c3ccccc3)cc2)cc1)c1cc2ccccc2nc1-c1ccccc1`, the values for the IC50 in test [1] and in test [2] were 8.5 µM and 6.18 µM, respectively. The “Ratio IC50” value in test [3] amounted to 1.34.

Take `N#C[Se]c1ccc(NC(=O)c2nccnc2C(=O)O)cc1`: the IC50 in test [1] and in test [2] was above 25 µM each time.

Take `O=C(NC(=[Se])Nc1ccc([Se][Se]c2ccc(NC(=[Se])NC(=O)c3cnc4ccccc4c3)cc2)cc1)c1cnc2ccccc2c1`: the IC50 is 12.8 µM in test [1] and 3.08 µM in test [2]. Further, in test [3], the “Ratio IC50” value came to 4.15.

Take `COc1cc(OC)cc(C(=O)NC(=[Se])Nc2ccc([Se][Se]c3ccc(NC(=[Se])NC(=O)c4cc(OC)cc(OC)c4)cc3)cc2)c1`: the IC50 in test [1] was above 25 µM; in test [2], 9.22 µM. Further, the “Ratio IC50” value in test [3] is above 2.77.
